Bioassay records: PubChem BioAssay, several laboratories
PostGolgi ctrl = inhibits growth of the yeast control strain; efflux-deficient yeast background strain, growth absorbance A615, 16 h; inhibition, % at 10 µM; hit rate 5% among 98,000; AID 738
Ecoli WT expand = growth inhibitors of E. coli BW25113 wild type; AID 710; growth inhibition, % at 100 µM; hit rate 0.15% among 98,000; OD600 absorbance;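 active = growth inhibition above about 50% at one test dose, limit read from the data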;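 also: growth measured after 20 h incubation at 37 °C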
hDAT+cocaine = human DAT dopamine uptake with cocaine, either direction | Q01959 | LLC-PK1 hDAT cells, [14C]-dopamine uptake with cocaine IC80; actives deviate in either direction | B-score at 10 µM | hit rate 1.3% among 110,000 | AID 449768;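 active = Z score or B-score, a plate-position-corrected score, falls beyond the plate's 99.7% confidence bounds, in either direction; inactive = both scores lie inside the 99.7% bounds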;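 also: scored against the spread of the other compound wells on the same plate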
Target sequence (Q01959 whole entry, looked up): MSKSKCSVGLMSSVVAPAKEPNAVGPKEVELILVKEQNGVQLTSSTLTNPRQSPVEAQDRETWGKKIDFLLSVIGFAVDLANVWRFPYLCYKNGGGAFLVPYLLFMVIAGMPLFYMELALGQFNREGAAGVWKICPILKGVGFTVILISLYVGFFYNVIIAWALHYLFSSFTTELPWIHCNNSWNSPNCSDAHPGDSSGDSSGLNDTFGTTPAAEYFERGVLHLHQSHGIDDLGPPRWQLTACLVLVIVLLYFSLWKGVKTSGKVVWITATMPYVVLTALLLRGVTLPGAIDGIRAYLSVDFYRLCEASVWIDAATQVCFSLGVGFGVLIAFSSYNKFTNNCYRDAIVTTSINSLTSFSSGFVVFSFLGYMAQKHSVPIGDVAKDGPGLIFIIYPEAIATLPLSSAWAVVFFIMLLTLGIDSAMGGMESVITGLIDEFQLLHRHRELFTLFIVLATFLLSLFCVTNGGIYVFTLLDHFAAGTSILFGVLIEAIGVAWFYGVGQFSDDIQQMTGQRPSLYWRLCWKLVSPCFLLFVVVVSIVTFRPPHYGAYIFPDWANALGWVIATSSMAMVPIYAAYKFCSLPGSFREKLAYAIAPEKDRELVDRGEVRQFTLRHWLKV
D1 allo mod = allosterically modulates the human D1 dopamine receptor | P21728 | HEK293 D1, CRE-luciferase, dopamine EC30 potentiation; actives deviate in either direction | B-score at 10 µM | hit rate 5.9% among 58,000;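 active = luminescence count or its row- and column-corrected plate score outside the 99.7% band of the plate's sample wells, on either side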
Ecoli tolC = E. coli tolC mutant growth inhibition; E. coli BW25113 tolC mutant growth, OD615; growth inhibition, % at 10 µM (by protocol); hit rate 2.2% among 65,000; AID 573;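 active = growth inhibition at or above a cutoff equal to the mean over every tested compound plus 3 SD, cut at about 60% in these data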;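 also: growth measured after 20 h incubation at 37 °C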
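Test system – E. coli BW25113 ΔtolC::kan, tolC deletion mutant strain · Detection – OD at 615 nm · Buffer or medium – LB with kanamycin 50 µg/mL · Times – 20 h compound exposure of bacteria at 37 °C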
PostGolgi yeast = growth inhibition of a yeast mutant, post-Golgi transport screen; post-Golgi transport phenotypic cell assay; inhibition, % at 10 µM; hit rate 0.9% among 98,000; AID 739;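 also: yeast cells grown in 1536-well plates; yeast grown about 18 h at 30C before absorbance read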
D1 PAM confirm = D1 receptor (human) allosteric modulation, confirmed; shares compounds with D1 allo mod; HEK293 D1 CRE-luciferase, dopamine EC30 potentiation; stronger effect = higher value; luminescence at 10 µM; hit rate 88% among 2,200;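 active = luminescence in either of two replicates above the same-plate mean plus 3 SD of the low-dose dopamine control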
D1 no dopamine = activates D1 CRE-luciferase signal without dopamine present. HEK293 D1 CRE-luciferase, luminescence, no dopamine; stronger effect = higher value. shares compounds with D1 allo mod. AID 646. luminescence at 10 µM. hit rate 0.8% among 1,900; in the data active = luminescence above about 3900
Isoprot counter = alters isoproterenol CRE-luciferase response in HEK293 cells; shares compounds with D1 allo mod; calls only at 10 µM; hit rate 63% among 2,200; HEK293 D1 CRE-luciferase, isoproterenol EC30 counter-screen;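 active = luminescence in either replicate above plate mean of wells with a partly effective reference agonist dose plus 3 SD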;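 also: isoproterenol raises cAMP through native beta-adrenoceptor Gs so signal bypasses D1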
* = called active by the depositor; i = inactive; . = not tested or not shown; + = active, no number. A selection: hits, their analogues and other compounds. The true share with any hit is near 9.3%. Rule as the data show it, unless noted: active = inhibition above about 30%; inactive = the rest.

SMILES | PostGolgi ctrl | Ecoli WT expand | hDAT+cocaine | D1 allo mod | Ecoli tolC | PostGolgi yeast | D1 PAM confirm | D1 no dopamine | Isoprot counter
Cc1cc(C)c(N2CCN(S(=O)(=O)N3CCCCCC3)CC2)c(C)c1 | 13 | -11 | 0.033 | 0.26 | 51 | -8 | . | . | .
CSc1nncc(-c2ccc(F)cc2)n1 | 8 | 6 | 0.042 | 8.2* | 1 | 19 | 8776* | . | +
CCOC(=O)c1[nH]c(CSc2nnc(-c3ccc(OC)cc3)o2)c(C(=O)OCC)c1C | 7 | -13 | -0.53 | 4.8* | 18 | -8 | 13216* | 1404 | +
O=C(NCCN1CCOCC1)C1(C(F)(F)F)C/C(=C\Cc2ccccc2)CCCO1 (stereo not drawn) | . | . | -0.27 | . | . | . | . | . | .
COc1nc(/C(N)=N/O)nc(N2CCCCC2)n1 | 0 | 8 | -0.64 | 13* | -15 | -6 | 24932* | 1416 | +
COc1ccc(CCNC(=O)Cn2nnc(-c3ccccc3F)n2)cc1OC | -2 | 0 | -0.83 | . | . | 11 | . | . | .
Cc1nnc(NC(=O)c2c(-c3ccccc3)noc2C)s1 | 0 | -6 | -0.61 | . | . | -26 | . | . | .
CCOC(=O)c1c(-c2cccs2)csc1NC(=O)CN1CCOCC1 | 6 | -12 | -0.7 | 11* | -8 | -1 | 19940* | 1788 | +
CC(=O)c1c(C)[nH]c(C(=O)OCn2nnc3ccccc3c2=O)c1C | 23 | -5 | 0.0039 | 2.4* | -7 | 25 | 5372 | . | i
COC(=O)c1c(NC(=O)Cc2cccs2)sc2c1CCC(C)C2 (stereo not drawn) | 0 | -6 | -1 | 4.9* | -7 | -7 | 8816* | 1552 | i
CCOC(=O)N1CCC(NC(=O)c2cccc3c2C(=O)N(Cc2cccnc2)C3)CC1 | 10 | -7 | 0.56 | 3.7* | -19 | -3 | 8400* | 1600 | i
O=C(CCc1ccc(CCC(=O)c2cccs2)s1)c1cccs1 | 21 | -14 | -1.3 | 3.4* | 42 | -7 | 11800* | 1636 | i
COc1ccc(Sc2nnc(Cc3ccccc3)c3ccccc23)cc1 | 16 | -7 | -0.0068 | . | . | -8 | . | . | .
Cc1cc2cc(CN(CCN3CCOCC3)C(=O)Nc3ccccc3F)c(=O)[nH]c2cc1C | 0 | 3 | 2 | 2.7* | 19 | 18 | 5960* | 1568 | i
CCCCOc1ccc(/C=c2\sc3ncnn3c2=O)cc1 | 6 | -4 | -0.63 | 2.7* | -6 | -8 | 11772* | 2228 | +
CN1CCN(C(=O)c2ccccc2-c2ccccc2C(=O)O)CC1 | 4 | 6 | -1.9 | 0.47 | -10 | 5 | . | . | .
COCCn1c(C2CCCCC2)nc2sc3ccccc3c(=O)c2c1=O | 85* | -7 | 1.7 | 3.4* | 19 | 39* | 10064* | . | i
COc1ccc(-c2csc(NC(=O)c3cc(C)on3)c2C#N)cc1OC | 7 | -10 | 0.46 | 10* | 1 | -12 | 17944* | 1716 | +
COC(=O)c1ccc(CSc2nc3ccccc3c(=O)n2Cc2ccco2)o1 | 34* | -12 | -0.083 | 6.5* | 42 | -7 | 9240* | 1456 | +
CC(=O)Nc1nc(COc2ccccc2)cs1 | 13 | 12 | -0.0031 | 0.35 | 7 | -1 | . | . | .
CC1(C)Cc2c(c(-c3ccco3)nc3n[nH]c(N)c23)CO1 | 1 | 4 | -0.15 | 11* | 5 | 7 | 17288* | 1464 | +
CCC(=O)N1c2ccc(S(=O)(=O)CCC(=O)N3CCn4c3nc3ccccc34)cc2CC1C (stereo not drawn) | 7 | -2 | -1.6 | 3.9* | -10 | 0 | 12244* | 1788 | +
N#Cc1nc(-c2ccco2)oc1N1CCN(c2ccccc2)CC1 | 6 | 0 | 2 | -0.38 | 32 | 8 | . | . | .
CC1(C)Cc2c(c(-c3ccco3)[nH]c(=O)c2C#N)CO1 | 0 | 0 | 1.6 | 4.3* | -11 | 16 | 15660* | 1772 | +
CCN(CC(=O)Nc1c(C(=O)OC)[nH]c2ccccc12)c1ccc2c(c1)OCO2 | 13 | -4 | 1 | 8.3* | 33 | -7 | 11912* | 1772 | +
SMILES | PostGolgi ctrl | Ecoli WT expand | hDAT+cocaine | D1 allo mod | Ecoli tolC | PostGolgi yeast | D1 PAM confirm | D1 no dopamine | Isoprot counter
Cc1cc(F)ccc1NCc1ccncc1 | 8 | 6 | -0.036 | . | -7 | 0 | . | . | .
COc1cccc(Cn2c(-c3cccs3)noc2=O)c1 | -8 | 8 | 0.39 | 3.9* | -4 | -12 | 8904* | . | +
CCC(Sc1nc2c(c(=O)n1CC)SC(C)C2)C(=O)OC (stereo not drawn) | 2 | 7 | -0.41 | . | . | 14 | . | . | .
COCCNc1oc(-c2ccc(C)cc2)nc1C#N | -4 | 6 | . | 5.1* | 21 | -2 | 5796* | 1872 | i
Nn1c(SCC(=O)Nc2cccc(F)c2)nnc1C1CCCCC1 | 5 | -9 | 1.4 | 0.014 | -9 | -12 | . | . | .
COc1ccc(C(CC(=O)O)NC(=O)c2ccccc2[N+](=O)[O-])cc1 (stereo not drawn) | . | . | -0.24 | . | . | . | . | . | .
COc1ccc(/C=N/NS(=O)(=O)c2ccccc2)cc1OC(=O)c1ccc(C)cc1 | 6 | -11 | . | . | . | 5 | . | . | .
CC(C)CC1NC(=O)N(CC(=O)N2CCN(S(=O)(=O)c3ccccc3)CC2)C1=O (stereo not drawn) | 2 | 3 | -1.2 | . | . | -1 | . | . | .
Cn1c(C(=O)N2CCN(c3ccccc3F)CC2)cc2c(=O)n(C)c3ccccc3c21 | . | . | . | 0.34 | -6 | . | . | . | .
O=C(c1nc2nc(-c3ccc(Cl)cc3)cc(C(F)(F)F)n2n1)N1CCOCC1 | 6 | -2 | 0.12 | 2.9* | -8 | -6 | 8024* | 1772 | +
CC1(C)CSC(=S)N1S(=O)(=O)c1ccccc1 | 12 | 11 | -0.49 | -1.3 | 2 | -3 | . | . | .
Cc1cc2c(c(N)n1)c(=O)oc1ccccc12 | 6 | 0 | -0.046 | 22* | 20 | 2 | 19088* | . | +
CCOC(=O)c1c(NC(=O)c2ccco2)sc2c1CCCC2 | 8 | 3 | -1.6 | 1.4 | 9 | 3 | . | . | .
CCOc1ccccc1Nc1nc(N)nc(CSc2nccc(C)n2)n1 | 17 | 2 | 1.4 | 3.6* | 2 | 16 | 6988* | . | i
O=C(Nc1ccc(F)cc1)N1CCN(C/C=C/c2ccccc2)CC1 | 13 | 17 | 1.6 | -0.55 | 14 | 6 | . | . | .
COC(=O)c1[nH]c2cc(C)ccc2c1NC(=O)CN1CCc2cc(OC)c(OC)cc2C1 | 17 | -6 | 1.4 | 0.3 | 17 | 10 | . | . | .
Cc1[nH]c2ccccc2c1CCNC(=O)c1ccc2c(c1[N+](=O)[O-])C(=O)c1ccccc1C2=O | 27 | -7 | . | . | . | 1 | . | . | .
O=C(NCc1ccco1)C(Cc1ccccc1)N1C(=O)C2C3C=CC(C3)C2C1=O (stereo not drawn) | 8 | 4 | 0.6 | -1.2 | 1 | 2 | . | . | .
CNc1oc(-c2ccccc2)nc1C#N | 1 | 12 | -7.8* | 7.4* | -13 | 13 | 11304* | 1648 | +
